Source: ChEMBL document CHEMBL3792306, “Antichagasic and trichomonacidal activity of 1-substituted 2-benzyl-5-nitroindazolin-3-ones and 3-alkoxy-2-benzyl-5-nitro-2H-indazoles” (Eur J Med Chem, 2016)

Key:
[1] = test system: Trypanosoma cruzi; assay: Antichagasic activity against Trypanosoma cruzi CL-B5 epimastigotes […] assessed as growth inhibition after 72 hrs by beta galactosidase reporter gene assay; assay type: functional, organism-based
Procedure, shortened: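 Then CPRG (200 µM final, pH 7.4) in Triton X-100 added for 3 h at 37 °C, A595 read. Triplicates, three independent runs; IC50 from dose–response of %growth inhibition, mean ± SD.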

[2] = Cytotoxicity against mouse L929 cells after 48 hrs by resazurin assay; assay type: cell-based; conditions: read-out: LC50
Procedure, shortened: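 L929 fibroblasts, 15×10^3 cells/well in MEM, attached 3 h. Exposed to compounds for 48 h at 37 °C, 5% CO2. Resazurin (2 mM solution in PBS) added for 3 h; fluorescence read at 535/590 nm to give % cytotoxicity. Triplicate wells, three independent runs. LC50 taken from concentration vs %C curves, mean ± SD.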

[3] = test system: Trichomonas vaginalis; assay: Trichomonacidal activity against metronidazole-sensitive Trichomonas vaginalis JH31A#4 trophozoites after 24 hrs by resazurin dye based fluorescence assay; assay type: functional, organism-based; conditions: JH31A#4, 24 h
Procedure, shortened: (§1)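 Trophozoites in TYM with 10% FBS, 37 °C, 5% CO₂, seeded at 10⁵/mL in glass tubes. After 5 h, compounds added at 9.37–300 µM final (DMSO <0.2%). Viability read by resazurin fluorimetry after 24 h at 37 °C. Metronidazole 25 µM as reference. At least two runs in triplicate; IC50 with 95% limits by probit.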

[4] = Cytotoxicity against african green monkey Vero cells assessed as inhibition of cell growth after 24 hrs by resazurin dye based fluorescence assay; conditions: chlorocebus sabaeus
Procedure, shortened: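 Vero CCL-81 cells (50,000/well, RPMI with 10% FBS) attached 6 h at 37 °C, then 24 h with compound. Resazurin added for 3 h, fluorescence at ex 535/em 590 nm. Triplicates in two independent assays; CC50 and 95% confidence limits by probit analysis.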

[5] = Cytotoxicity against african green monkey Vero cells assessed as inhibition of cell growth at 300 uM after 24 hrs by resazurin dye based fluorescence assay; conditions: chlorocebus sabaeus, read-out: Activity
[6] = test system: Trichomonas vaginalis; assay: Trichomonacidal activity against metronidazole-resistant Trichomonas vaginalis IR78 trophozoites after 24 hrs by resazurin dye based fluorescence assay; assay type: functional, organism-based; conditions: IR78, 24 h; procedure, shortened: as §1
[7] = Selectivity index, ratio of CC50 for african green monkey Vero cells to IC50 for metronidazole-sensitive Trichomonas vaginalis JH31A#4 trophozoites; assay type: functional
Procedure, shortened: (§2)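 Selectivity index = Vero CC50 (24 h resazurin, probit) divided by trophozoite IC50 (24 h resazurin, probit) for the named T. vaginalis isolate.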

[8] = Selectivity index, ratio of CC50 for african green monkey Vero cells to IC50 for metronidazole-resistant Trichomonas vaginalis IR78 trophozoites; assay type: functional; procedure, shortened: as §2
[9] = Selectivity index, ratio of LC50 for mouse L929 cells to IC50 for Trypanosoma cruzi CL-B5 lacZ epimastigotes […]; assay type: toxicity, cell-based; conditions: read-out: Ratio LC50/IC50
Procedure, shortened: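 SI = LC50 (L929, 48 h resazurin) / epimastigote IC50. […] CPRG (200 µM final, 0.9% Triton X-100, pH 7.4) added for 3 h at 37 °C, A595 read. Triplicates, n = 3; IC50 from %EGI curves.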

[10] = test system: Trypanosoma cruzi; assay: Antichagasic activity against Trypanosoma cruzi CL-B5 intracellular amastigotes in mouse L929 cells assessed as growth inhibition after 7 days by beta galactosidase reporter gene assay; assay type: functional, organism-based; conditions: CL-B5, L929, 168 h
Procedure, shortened: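 L929 fibroblasts (10,000/well, MEM) infected overnight at 33 °C, 5% CO₂ with CL-B5 lacZ tissue-culture trypomastigotes (1:6 cell:parasite). Washed, then 7 days with compound in fresh MEM. CPRG (400 µM final, pH 7.4) in 3% Triton X-100 for 3 h at 37 °C, A595. Triplicates; IC50 from %amastigote growth inhibition curves, mean ± SD.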

[11] = Selectivity index, ratio of LC50 for mouse L929 cells to IC50 for Trypanosoma cruzi CL-B5 lacZ amastigotes in mouse L929 cells; assay type: toxicity, cell-based; conditions: read-out: Ratio LC50/IC50
Procedure, shortened: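 SI = LC50 (L929, 48 h resazurin) / amastigote IC50. Amastigotes: L929 cells (10,000/well, MEM) infected overnight at 33 °C with CL-B5 lacZ tissue-culture trypomastigotes (1:6 cell:parasite), washed, then exposed to compounds for 7 days. CPRG (400 µM final, 3% Triton X-100, pH 7.4) added for 3 h at 37 °C, A595 read. Triplicates; IC50 from %AGI curves. Assayed only when epimastigote SI warranted.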

Row | Compound | IC50 [1] [µM] | CC50 at 48 h [2] [µM] | IC50 [3] [µM] | CC50 at 24 h [4] [µM] | inhibition at 24 h, 300 µM [5] [%] | IC50 [6] [µM] | Ratio CC50/IC50 [7] | Ratio CC50/IC50 [8] | selectivity ratio [9] | IC50 [10] [µM] | selectivity ratio [11]
1 | O=c1c2cc([N+](=O)[O-])ccc2n(CCOc2c3cc([N+](=O)[O-])ccc3nn2Cc2ccccc2)n1Cc1ccccc1 | > 256 | > 256 |  |  |  |  |  |  |  |  | 
2 | O=[N+]([O-])c1ccc2nn(Cc3ccccc3)c(OCCO)c2c1 | > 256 | > 256 | 9.82 | > 300 | 14.7 | 49.8 | >30.5 | >6 |  |  | 
3 | NC(=O)CCCn1c2ccc([N+](=O)[O-])cc2c(=O)n1Cc1ccccc1 | 31 | > 256 | 104 |  |  |  |  |  | > 8.26 |  | 
4 | CCOC(=O)n1c2ccc([N+](=O)[O-])cc2c(=O)n1Cc1ccccc1 | 49 | 122 | 419 |  |  |  |  |  | 2.49 |  | 
5 | O=C(c1ccccc1)n1c2ccc([N+](=O)[O-])cc2c(=O)n1Cc1ccccc1 | > 256 | 146 | 197 |  |  |  |  |  | < 0.57 |  | 
6 | NC(=O)CN1c2ccc([N+](=O)[O-])cc2C(=O)N(Cc2ccccc2)C1C(N)=O (configuration not stated) | > 256 | > 256 |  |  |  |  |  |  |  |  | 
7 | COC(=O)CCn1c2ccc([N+](=O)[O-])cc2c(=O)n1Cc1ccccc1 | 9.19 | > 256 | 376 |  |  |  |  |  | > 27.9 | 2.93 | > 87.4
8 | COC(=O)Cn1c2ccc([N+](=O)[O-])cc2c(=O)n1Cc1ccccc1 | 26.2 | 129 | 535 |  |  |  |  |  | 4.92 |  | 
9 | O=C(OCc1ccccc1)n1c2ccc([N+](=O)[O-])cc2c(=O)n1Cc1ccccc1 | 43.6 | 86.1 | 589 |  |  |  |  |  | 1.97 |  | 
10 | COC(=O)CN1c2ccc([N+](=O)[O-])cc2C(=O)N(Cc2ccccc2)C1C(=O)OC (configuration not stated) | > 256 | 205 | 58.2 |  |  |  |  |  | < 0.8 |  | 
11 | CCOC(=O)CCCn1c2ccc([N+](=O)[O-])cc2c(=O)n1Cc1ccccc1 | 11.1 | 78.1 | 192 |  |  |  |  |  | 7.01 |  | 
12 | CCOC(=O)CCCOc1c2cc([N+](=O)[O-])ccc2nn1Cc1ccccc1 | 25.1 | > 256 | 20.6 |  |  |  |  |  | > 10.2 | 25.4 | > 10.1
13 | N#CCn1c2ccc([N+](=O)[O-])cc2c(=O)n1Cc1ccccc1 | 11.7 | > 256 |  |  |  |  |  |  | > 21.9 | 3.5 | > 73.1
14 | COCCOc1c2cc([N+](=O)[O-])ccc2nn1Cc1ccccc1 | > 256 | > 256 | 107 |  |  |  |  |  |  |  | 
15 | C=CCn1c2ccc([N+](=O)[O-])cc2c(=O)n1Cc1ccccc1 | 4.19 | 192 | 359 |  |  |  |  |  | 45.9 | 1.58 | 122
16 | O=c1c2cc([N+](=O)[O-])ccc2n(CCCO)n1Cc1ccccc1 | 1.68 | > 256 | 128 |  |  |  |  |  | > 152 | 0.25 | > 1024
17 | COc1c2cc([N+](=O)[O-])ccc2nn1C |  |  | 18.5 |  |  |  |  |  |  |  | 
18 | CNC(=O)CCCn1c2ccc([N+](=O)[O-])cc2c(=O)n1Cc1ccccc1 | 13.3 | > 256 | 182 |  |  |  |  |  | > 19.3 | 1.5 | > 171
19 | Cc1ccc(S(=O)(=O)n2c3ccc([N+](=O)[O-])cc3c(=O)n2Cc2ccccc2)cc1 | 28.8 | > 256 | 151 |  |  |  |  |  | > 8.9 |  | 

Row | Compound | IC50 [1] [µM] | CC50 at 48 h [2] [µM] | IC50 [3] [µM] | CC50 at 24 h [4] [µM] | inhibition at 24 h, 300 µM [5] [%] | IC50 [6] [µM] | Ratio CC50/IC50 [7] | Ratio CC50/IC50 [8] | selectivity ratio [9] | IC50 [10] [µM] | selectivity ratio [11]
20 | COC(=O)C1Nc2ccc([N+](=O)[O-])cc2C(=O)N1Cc1ccccc1 (configuration not stated) | 216 | > 256 |  |  |  |  |  |  | > 1.18 |  | 
21 | O=[N+]([O-])c1ccc2nn(Cc3ccccc3)c(OCCBr)c2c1 | > 256 | > 256 | 64.8 |  |  |  |  |  |  |  | 
22 | O=[N+]([O-])c1ccc2nn(Cc3ccccc3)c(OCCCBr)c2c1 | 39 | 59 | 18.6 | 539 | < 20 | 39.1 | 29 | 13.8 | 1.51 |  | 
23 | C#CCn1c2ccc([N+](=O)[O-])cc2c(=O)n1Cc1ccccc1 | 10.8 | 195 | 261 |  |  |  |  |  | 18.1 | 3.02 | 64.7
24 | CC(=O)n1c2ccc([N+](=O)[O-])cc2c(=O)n1Cc1ccccc1 | > 256 | > 256 | 213 |  |  |  |  |  |  |  | 
25 | COC(=O)COc1c2cc([N+](=O)[O-])ccc2nn1Cc1ccccc1 | 145 | > 256 |  |  |  |  |  |  | > 1.77 |  | 
26 | CN(C)C(=O)CCCn1c2ccc([N+](=O)[O-])cc2c(=O)n1Cc1ccccc1 | 3.86 | > 256 | 48.9 | > 300 | < 20 |  | >6.1 |  | > 66.3 | 0.54 | > 474
27 | COCCn1c2ccc([N+](=O)[O-])cc2c(=O)n1Cc1ccccc1 | 6.56 | > 256 | 285 |  |  |  |  |  | > 39 | 2.29 | > 112
28 | O=[N+]([O-])c1ccc2nn(Cc3ccccc3)c(OCCOc3c4cc([N+](=O)[O-])ccc4nn3Cc3ccccc3)c2c1 | > 256 | > 256 |  |  |  |  |  |  |  |  | 
29 | O=C(O)CCn1c2ccc([N+](=O)[O-])cc2c(=O)n1Cc1ccccc1 | > 256 | > 256 |  |  |  |  |  |  |  |  | 
30 | COC(=O)CCOc1c2cc([N+](=O)[O-])ccc2nn1Cc1ccccc1 | > 256 | > 256 | 43 | > 300 | < 20 |  | >7 |  |  |  | 
31 | O=c1c2cc([N+](=O)[O-])ccc2n(CCBr)n1Cc1ccccc1 | 2.13 | > 256 | 348 |  |  |  |  |  | > 120 | 1.14 | > 225
32 | Cc1ncc([N+](=O)[O-])n1CCO [METRONIDAZOLE] |  |  | 1.43 | > 600 |  | 5.78 | >100 | >100 |  |  | 
33 | O=c1c2cc([N+](=O)[O-])ccc2n(CCCBr)n1Cc1ccccc1 | 2.9 | 25.2 | 80.2 |  |  |  |  |  | 8.69 |  | 
34 | CCOCCCn1c2ccc([N+](=O)[O-])cc2c(=O)n1Cc1ccccc1 | 6.57 | 170 | 362 |  |  |  |  |  | 25.9 | 3.31 | 51.5
35 | C=Cn1c2ccc([N+](=O)[O-])cc2c(=O)n1Cc1ccccc1 | 2.75 | 160 | 258 |  |  |  |  |  | 58.4 | 0.47 | 341
36 | NC(=O)C1Nc2ccc([N+](=O)[O-])cc2C(=O)N1Cc1ccccc1 (configuration not stated) | > 256 | > 256 |  |  |  |  |  |  |  |  | 
37 | O=C(O)CCCn1c2ccc([N+](=O)[O-])cc2c(=O)n1Cc1ccccc1 | > 256 | > 256 |  |  |  |  |  |  |  |  | 
38 | CC(=O)OCCn1c2ccc([N+](=O)[O-])cc2c(=O)n1Cc1ccccc1 | 5.43 | > 256 | 266 |  |  |  |  |  | > 47.1 | 0.25 | > 1024
